Laboratory results published in ChEMBL document CHEMBL4265988, “Molecular tools that block maturation of the nuclear lamin A and decelerate cancer cell migration” (Bioorg Med Chem, 2018).
Calls of active or inactive are those of the source. No cut-off for these calls is given here.

Key:
[1] = molecular target: T1, CAAX prenyl protease 1 homolog (Homo sapiens) (UniProt O75844); assay: Inhibition of ZMPSTE24 in human U2OS cells assessed as increase in intracellular accumulation of prelamin A at 10 uM after 24 hrs by Western blot analysis relative to control; type: cell-based
T1 sequence (whole entry): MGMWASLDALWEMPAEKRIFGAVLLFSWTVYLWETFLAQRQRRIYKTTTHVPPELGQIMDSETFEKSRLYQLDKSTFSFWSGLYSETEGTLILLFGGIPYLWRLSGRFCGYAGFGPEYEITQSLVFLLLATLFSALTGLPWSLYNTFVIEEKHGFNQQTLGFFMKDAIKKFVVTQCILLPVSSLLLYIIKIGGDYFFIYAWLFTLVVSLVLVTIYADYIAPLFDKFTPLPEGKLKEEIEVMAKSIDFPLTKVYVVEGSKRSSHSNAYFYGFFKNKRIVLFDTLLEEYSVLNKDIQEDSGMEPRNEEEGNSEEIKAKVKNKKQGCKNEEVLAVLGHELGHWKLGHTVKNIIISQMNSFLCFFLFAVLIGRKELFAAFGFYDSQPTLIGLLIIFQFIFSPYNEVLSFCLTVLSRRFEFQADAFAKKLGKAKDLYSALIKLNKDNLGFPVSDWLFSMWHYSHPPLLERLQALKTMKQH
Procedure, shortened: (§1)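 Cells treated 24 h with 10 μM compound, lysates analysed by Western blot with prelamin A-specific antibody; prelamin A band normalised to tubulin and expressed relative to untreated control (set to 1); lopinavir run in parallel as reference.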

[2] = molecular target: T1, CAAX prenyl protease 1 homolog (Homo sapiens); assay: Inhibition of ZMPSTE24 in human HCT116 cells assessed as increase in intracellular accumulation of prenylated prelamin A at 10 uM after 24 hrs by Western blot analysis relative to control; type: cell-based; procedure, shortened: as §1
[3] = molecular target: T1, CAAX prenyl protease 1 homolog (Homo sapiens); assay: Inhibition of ZMPSTE24 in human SW1990 cells assessed as increase in intracellular accumulation of prenylated prelamin A at 10 uM after 24 hrs by Western blot analysis relative to control; type: cell-based; procedure, shortened: as §1
[4] = molecular target: T1, CAAX prenyl protease 1 homolog (Homo sapiens); assay: Inhibition of ZMPSTE24 in human HPAF2 cells assessed as increase in intracellular accumulation of prenylated prelamin A at 10 uM after 24 hrs by Western blot analysis relative to control; type: cell-based; procedure, shortened: as §1
KP-4 [5] = assay: Antimigratory activity against human KP4 cells at 10 uM after 10 days by crystal violet staining-based assay; type: functional, cell-based
Procedure, shortened: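 Transmigration assay in KP-4 cells; test agents at single 10 μM, with lopinavir and 0.15% DMSO (vehicle) in buffer as controls.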

[6] = molecular target: T1, CAAX prenyl protease 1 homolog (Homo sapiens); assay: Inhibition of ZMPSTE24 in human KP4 cells assessed as increase in intracellular accumulation of prenylated prelamin A at 10 uM after 24 hrs by Western blot analysis relative to control; type: cell-based; procedure, shortened: as §1
KP-4 [7] = assay: Induction of p21 accumulation in human KP4 cells at 10 uM after 48 hrs by Western blot method; type: cell-based; conditions: kp-4, 48 h
KP-4 [8] = assay: Downregulation of MCM6 protein expression in human KP4 cells at 10 uM after 48 hrs by Western blot method; type: ADME, cell-based; conditions: kp-4, 48 h
HPAF-II [9] = assay: Downregulation of MCM6 protein expression in human HPAF2 cells at 10 uM after 48 hrs by Western blot method; type: ADME, cell-based
HPAF-II [10] = assay: Induction of p21 accumulation in human HPAF2 cells at 10 uM after 48 hrs by Western blot method; type: cell-based
KP-4 [11] = assay: Antiproliferative activity against human KP4 cells at 10 uM after 7 days by crystal violet staining-based assay; type: cell-based; conditions: kp-4, 168 h
Procedure, shortened: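 Proliferation assay in KP-4 cells, single concentration 10 μM.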

SMILES | fold change (FC) [1] | further results
Cc1cccc(C)c1OCC(=O)N[C@@H](Cc1ccccc1)[C@@H](O)C[C@H](Cc1ccccc1)NC(=O)[C@@H](NC(=O)c1ccc2[nH]nnc2c1)C(C)C | 1.5 | –
Cc1cccc(C)c1OCC(=O)N[C@@H](Cc1ccccc1)[C@@H](O)C[C@H](Cc1ccccc1)NC(=O)[C@H](C(C)C)N1CCCNC1=O | 1.2 to 2.1 | fold change (FC) [2]: 1.4; fold change (FC) [3]: 4.9; fold change (FC) [4]: 2; Activity (KP-4 [5]): inactive; fold change (FC) [6]: 2.5
Cc1cc(C)cc(C(=O)N[C@H](C(=O)N[C@@H](Cc2ccccc2)C[C@H](O)[C@H](Cc2ccccc2)NC(=O)COc2c(C)cccc2C)C(C)C)c1 | 3.4 | –
Cc1cccc(C)c1OCC(=O)N[C@@H](Cc1ccccc1)[C@@H](O)C[C@H](Cc1ccccc1)NC(=O)[C@@H](NC(=O)c1cc(C(F)(F)F)cc(C(F)(F)F)c1)C(C)C | 2.1 | –
Cc1cccc(C)c1OCC(=O)N[C@@H](Cc1ccccc1)[C@@H](O)C[C@H](Cc1ccccc1)NC(=O)[C@@H](NC(=O)c1cc(Cl)cc(C(F)(F)F)c1)C(C)C | 2.4 | –
C[C@H](NC(=O)C(Cc1ccccc1)CP(=O)(O)[C@H](Cc1ccccc1)NC(=O)OCc1ccccc1)C(=O)O (some centres not stated) | – | inhibition [1]: inactive
Cc1cccc(C)c1OCC(=O)N[C@@H](Cc1ccccc1)[C@@H](O)C[C@H](Cc1ccccc1)NC(=O)[C@@H](NC(=O)c1ccnc(Cl)c1)C(C)C | 3 | –
Cc1cccc(C)c1OCC(=O)N[C@@H](Cc1ccccc1)[C@@H](O)C[C@H](Cc1ccccc1)NC(=O)[C@@H](NC(=O)c1ccc(Br)cn1)C(C)C | 2.1 | –
COC(=O)[C@H](C)NC(=O)C(Cc1ccccc1)CP(=O)(O)[C@H](Cc1ccccc1)NC(=O)OCc1ccccc1 (some centres not stated) | – | fold change (FC) [2]: 2.2; Activity (KP-4 [7]): Non-Toxic; fold change (FC) [3]: 7.4; fold change (FC) [4]: 2.2; Activity (KP-4 [8]): Non-Toxic; Activity (HPAF-II [9]): Non-Toxic; Activity (KP-4 [5]): Active; Activity (HPAF-II [10]): Non-Toxic; fold change (FC) [6]: 3.6; Activity (KP-4 [11]): Non-Toxic
Cc1cccc(C)c1OCC(=O)N[C@@H](Cc1ccccc1)[C@@H](O)C[C@H](Cc1ccccc1)NC(=O)[C@@H](NC(=O)C1CCC(=O)N1)C(C)C (some centres not stated) | 3.2 | –
Cc1cccc(C)c1OCC(=O)N[C@@H](Cc1ccccc1)[C@@H](O)C[C@H](Cc1ccccc1)NC(=O)[C@@H](NC(=O)CC1CC1)C(C)C | 3 | –
Cc1cccc(C)c1OCC(=O)N[C@@H](Cc1ccccc1)[C@@H](O)C[C@H](Cc1ccccc1)NC(=O)[C@@H](NC(=O)C1CCCCN1)C(C)C (some centres not stated) | 2 | –
Cc1cccc(C)c1OCC(=O)N[C@@H](Cc1ccccc1)[C@@H](O)C[C@H](Cc1ccccc1)NC(=O)[C@@H](NC(=O)c1ccc([N+](=O)[O-])o1)C(C)C | 2.5 | –
Cc1cc(OC(F)(F)F)cc(C(=O)N[C@H](C(=O)N[C@@H](Cc2ccccc2)C[C@H](O)[C@H](Cc2ccccc2)NC(=O)COc2c(C)cccc2C)C(C)C)c1 | 2.7 | –
Cc1cccc(C)c1OCC(=O)N[C@@H](Cc1ccccc1)[C@@H](O)C[C@H](Cc1ccccc1)NC(=O)[C@@H](NC(=O)Cc1cccnc1)C(C)C | 1.7 | –
COc1cc(Cl)cc(C(=O)N[C@H](C(=O)N[C@@H](Cc2ccccc2)C[C@H](O)[C@H](Cc2ccccc2)NC(=O)COc2c(C)cccc2C)C(C)C)c1 | 2.7 | –
COc1cc(C(=O)N[C@H](C(=O)N[C@@H](Cc2ccccc2)C[C@H](O)[C@H](Cc2ccccc2)NC(=O)COc2c(C)cccc2C)C(C)C)cc(C(F)(F)F)c1 | 1.4 | –
Cc1cccc(C)c1OCC(=O)N[C@@H](Cc1ccccc1)[C@@H](O)C[C@H](Cc1ccccc1)NC(=O)[C@@H](NC(=O)Cc1ccc(Cl)cc1)C(C)C | 2.8 | –
